We go through 13 molecules from ChEMBL document CHEMBL1138791, “Acyl sulfonamide anti-proliferatives: benzene substituent structure-activity relationships for a novel class of antitumor agents” (J Med Chem, 2004).

The nature of assay [1]: Diameter of zone of inhibition for cell colony formation of normal fibroblast at the dose of 200 ug. The format is functional, Homo sapiens. In a few lines: (§1)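 Soft agar disk diffusion: leukemia (L1210), solid tumor (HCT116, or colon H15) and normal fibroblast cells seeded in soft agar in separate 60 mm dishes. Compound applied to a filter paper disk (dose in μg/disk) set on the agar. Colony-formation inhibition zones read after 6–7 days at 37 °C. 200 zone units = 6.5 mm; 950 = total inhibition; a range marks partial colony shrinkage. n > 2 unless noted.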

For assay [2], the system named is HCT-116. Put plainly: Diameter of zone of inhibition for cell colony formation of solid tumor HCT116 at the dose of 200 ug. The format is functional, Homo sapiens. In a few lines:
(§2)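 HCT116, L1210 leukaemia and normal fibroblast cells were seeded in soft agar in separate 60 mm dishes. The compound was applied to a filter-paper disk laid on the agar. Colony-formation inhibition zones were read after 6–7 days at 37 °C and expressed in zone units (200 units = 6.5 mm; 950 = total inhibition; 0 = none). n > 2 unless otherwise indicated.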

Assay [3] relates to L1210. Put plainly: Diameter of zone of inhibition for cell colony formation of leukemia L1210 at the dose of 200 ug. The format is functional, Mus musculus. Put shortly:
as §1

The next assay relates to MCF7. Put plainly: Growth inhibitory activity against human breast MCF-7 cell line. The format is functional. In a few lines: (§3)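 Cell-line screen run at NCI by published procedures. […] The mean graph midpoint is taken across all human cancer cell lines successfully tested.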
The test system of assay [4] is HCT-116. Put plainly: Growth inhibitory activity against human colon HCT116 cell line. The format is functional. Put shortly: as §3
For a further assay, the system named is HT-29. Put plainly: Growth inhibitory activity against human colon HT-29 cell line. The format is functional. Put shortly: as §3
Assay [5] has as its system Panel (Carcinoma cell lines). Put plainly: Mean graph mid point value for cytotoxic activity against human cancer cell lines was determined. The format is functional. In a few lines:
as §3

A further assay relates to RXF 393. Put plainly: Growth inhibitory activity against human renal RXF-393 cell line. The format is functional. In a few lines: as §3
The subject of a further assay is SW-620. Put plainly: Growth inhibitory activity against human colon SW620 cell line. The format is functional. Put shortly:
as §3

Another assay has as its system HL-60. Put plainly: Growth inhibitory activity against human leukemia HL-60 (TB) cell line. The format is functional. Details: unit not given here.
The next assay deals with NCI-H522. Put plainly: Growth inhibitory activity against human lung NCI-H522 cell line. The format is functional. Put shortly:
as §3

Assay [6] can be described thus: Diameter of zone of inhibition for cell colony formation of normal fibroblast at the dose of 210 ug; Range is 0-6.5. The format is functional, Homo sapiens. Put shortly:
as §1

Assay [7] concerns HCT-116. Put plainly: Diameter of zone of inhibition for cell colony formation of solid tumor HCT116 at the dose of 210 ug. The format is functional, Homo sapiens. In a few lines:
as §2

The subject of assay [8] is L1210. Put plainly: Diameter of zone of inhibition for cell colony formation of leukemia L1210 at the dose of 210 ug; Range is 0-5.525. The format is functional, Mus musculus. Put shortly:
as §1

The nature of assay [9]: Diameter of zone of inhibition for cell colony formation of normal fibroblast at the dose of 190 ug; Range is 0-16.575. The format is functional, Homo sapiens. In a few lines:
as §1

Assay [10] has as its system HCT-116. Put plainly: Diameter of zone of inhibition for cell colony formation of solid tumor HCT116 at the dose of 190 ug. The format is functional, Homo sapiens. Put shortly:
as §1

The subject of assay [11] is L1210. Put plainly: Diameter of zone of inhibition for cell colony formation of leukemia L1210 at the dose of 190 ug; Range is 0-10.4. The format is functional, Mus musculus. Put shortly: as §1
Assay [12] deals with L1210. Put plainly: Diameter of zone of inhibition for cell colony formation of leukemia L1210 at the dose of 210 ug; Range is 0-8.125. The format is functional, Mus musculus. Put shortly: as §1
Assay [13] in a line: Diameter of zone of inhibition for cell colony formation of normal fibroblast at the dose of 210 ug. The format is functional, Homo sapiens. Put shortly: as §1
In assay [14] the test system is L1210. Put plainly: Diameter of zone of inhibition for cell colony formation of leukemia L1210 at the dose of 190 ug. The format is functional, Mus musculus. Put shortly: as §1
A short description of assay [15]: Diameter of zone of inhibition for cell colony formation of normal fibroblast at the dose of 190 ug. The format is functional, Homo sapiens. Put shortly: as §1
A short description of assay [16]: Diameter of zone of inhibition for cell colony formation of normal fibroblast at the dose of 190 ug; Range is. The format is functional, Homo sapiens. Put shortly:
as §1

In assay [17] the test system is L1210. Put plainly: Diameter of zone of inhibition for cell colony formation of leukemia L1210 at the dose of 210 ug. The format is functional, Mus musculus. Put shortly:
as §1

Assay [18] has as its system HCT-116. Put plainly: Diameter of zone of inhibition for cell colony formation of solid tumor HCT116 at the dose of 210 ug: range is 6.5-8.125. The format is functional, Homo sapiens. Put shortly:
as §2

A short description of assay [19]: Diameter of zone of inhibition for cell colony formation of normal fibroblast at the dose of 210 ug; Range is 0-13.975. The format is functional, Homo sapiens. In a few lines: as §1
The subject of assay [20] is L1210. Put plainly: Diameter of zone of inhibition for cell colony formation of leukemia L1210 at the dose of 210 ug; Range is 3.75-5.525. The format is functional, Mus musculus. Put shortly:
as §1

A short description of assay [21]: Diameter of zone of inhibition for cell colony formation of normal fibroblast at the dose of 190 ug; Range is 0-12.35. The format is functional, Homo sapiens. Put shortly: as §1
Assay [22] can be described thus: Diameter of zone of inhibition for cell colony formation of normal fibroblast at the dose of 210 ug; Range is 0-9.425. The format is functional, Homo sapiens. Put shortly: as §1
Assay [23] deals with L1210. Put plainly: Diameter of zone of inhibition for cell colony formation of leukemia L1210 at the dose of 210 ug; Range is 6.5-8.125. The format is functional, Mus musculus. Put shortly: as §1
Assay [24] is described as follows: Diameter of zone of inhibition for cell colony formation of normal fibroblast at the dose of 190 ug; Range is 0-12.025. The format is functional, Homo sapiens. Put shortly: as §1

Take `O=C(NS(=O)(=O)c1cc([N+](=O)[O-])ccc1Cl)c1ccc(Cl)cc1Cl`: the Inhibition (in assay [1]; in the assay with HCT-116 [2]; in the assay on L1210 [3]) was 0 mm throughout.

Regarding `Cc1cc(Cl)ccc1C(=O)NS(=O)(=O)c1ccc(Cl)cc1`, the GI50 with MCF7 is 17.7 µM; in the assay on HCT-116 [4], 9.7 µM; in the assay on HT-29, 100 µM; in the assay on RXF 393 it was 8.6 µM; in the assay with SW-620, 37.9 µM; in the assay on HL-60, 49.5. The same molecule gave a GI50 in the assay on NCI-H522 of 100 µM. In [5], this molecule returned an MGM of 41.7.

For `O=C(NS(=O)(=O)c1cc(Cl)cc(Cl)c1)c1ccc(Cl)cc1Cl`, the results for the Inhibition (in assay [6]; in the assay with HCT-116 [7]; with L1210 [8]) were 6.5 mm, 12.35 mm and 5.52 mm, respectively.

With `Cc1ccc(S(=O)(=O)NC(=O)c2ccc(Cl)cc2Cl)cc1`, the figures for the Inhibition (in [9]; with HCT-116 [10]; with L1210 [11]) were 16.57 mm, 27.3 mm and 10.4 mm, respectively.

Turning to `Nc1cc(Cl)ccc1C(=O)NS(=O)(=O)c1ccc(Cl)cc1`, the Inhibition in the assay with L1210 [12] is given as 8.12 mm; in the assay with HCT-116 [7], 19.82 mm; in assay [13], 8.77 mm.

`CN(C)c1ccc(C(=O)NS(=O)(=O)c2ccc(Cl)cc2)cc1`: the figures for the Inhibition (in the assay on L1210 [14]; in the assay on HCT-116 [10]; in assay [15]) were 5.85 mm, 11.7 mm and 0 mm, respectively.

On to `O=C(NS(=O)(=O)c1ccc([N+](=O)[O-])cc1)c1ccc(Cl)cc1Cl`, for which the Inhibition with L1210 [14] turned out to be 3.57 mm; with HCT-116 [10], 17.55 mm; in [16] it was 10.07 mm.

With `O=C(NS(=O)(=O)c1ccc(Cl)cc1)c1ccc([N+](=O)[O-])cc1`, the Inhibition in the assay with L1210 [14] was 6.5 mm; in the assay on HCT-116 [10], 8.77 mm; in [15], 0 mm.

Regarding `Cc1cccc(S(=O)(=O)NC(=O)c2ccc(Cl)cc2Cl)c1`, the Inhibition is 6.5 mm with L1210 [17], 8.12 mm in the assay on HCT-116 [18] and 6.5 mm in [6].

Regarding `O=C(NS(=O)(=O)c1ccc(Br)cc1)c1ccc(Cl)cc1Cl`, the results for the Inhibition (in assay [19]; in the assay with L1210 [20]; with HCT-116 [7]) were 13.97 mm, 5.52 mm and 20.15 mm, respectively.

For the molecule `Cc1ccc(S(=O)(=O)NC(=O)c2ccc(Cl)cc2Cl)cc1Cl`, the Inhibition worked out at 18.52 mm with HCT-116 [10] and 12.35 mm in [21].

As to `O=C(NS(=O)(=O)c1ccc(-c2ccccc2)cc1)c1ccc(Cl)cc1Cl`, the Inhibition came to 9.42 mm in assay [22], 8.12 mm in the assay on L1210 [23] and 16.25 mm in the assay on HCT-116 [7].

For the molecule `O=C(NS(=O)(=O)c1cccc(-c2ccccc2)c1)c1ccc(Cl)cc1Cl`, the Inhibition is 0 mm with L1210 [14], 19.5 mm with HCT-116 [10] and 12.02 mm in assay [24].
